# What was measured:
# [1] = biological target: Kappa-type opioid receptor (Cavia porcellus, UniProt P41144); test: Binding affinity towards kappa opioid receptor by displacement of [3H]EKC in guinea pig cortical tissue
# Outline: (§1)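 Radioligand displacement. Kappa: [3H]EKC, guinea pig cortex, with fentanyl and DADL added to block mu/delta binding. Delta: [3H]DADL, rat brain homogenate.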
# [2] = biological target: Kappa-type opioid receptor (Mus musculus) (UniProt P33534); test: Antagonist activity towards U50 488 induced kappa opioid receptor by mouse writhing assay at 2.5 mg/kg subcutaneously; format: functional, organism-based; design: dose 2.5 mg/kg
# Chain of Kappa-type opioid receptor (Mus musculus) (P33534 whole entry): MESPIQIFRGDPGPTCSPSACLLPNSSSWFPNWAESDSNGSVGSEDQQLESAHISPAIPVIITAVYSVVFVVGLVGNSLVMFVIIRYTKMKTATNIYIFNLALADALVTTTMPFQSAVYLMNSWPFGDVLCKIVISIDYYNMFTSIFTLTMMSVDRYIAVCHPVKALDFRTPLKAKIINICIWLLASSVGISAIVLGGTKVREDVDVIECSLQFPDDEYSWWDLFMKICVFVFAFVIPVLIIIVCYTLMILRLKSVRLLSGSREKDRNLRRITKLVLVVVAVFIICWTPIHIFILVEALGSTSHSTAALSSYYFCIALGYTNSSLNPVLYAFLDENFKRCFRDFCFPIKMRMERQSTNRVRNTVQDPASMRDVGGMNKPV
# Outline: (§2)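 Mouse acetic acid writhing: 0.6% acetic acid ip, writhes counted for 10 min starting 5 min after injection. 5 mice/point, ≥5 doses varied 2-fold, each mouse used once. AD50 = antagonist dose reducing agonist-induced writhing inhibition to 50%.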
# [3] = biological target: Kappa-type opioid receptor (Rattus norvegicus) (UniProt P34975); test: Antagonism of bremazocine induced kappa receptor diuresis in rats at a concentration of 0.08 mg/kg subcutaneously; format: functional, organism-based; design: dose 0.08 mg/kg
# Chain of Kappa-type opioid receptor (Rattus norvegicus) (P34975 whole entry): as the sequence (P33534 whole entry) above, with D11E, S17A, S51P, A308V counted along it
# Outline: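 Male Long-Evans hooded rats (350-500 g), reused no more than twice weekly. Bremazocine 0.08 mg/kg sc, test antagonist sc on the opposite side without delay. Rats housed in metabolism cages; urine volume recorded at 2 and 5 h. 3 rats/dose, doses varied 2-fold. AD50 = dose reducing cumulative 5-h induced urination by 50%.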
# [4] = biological target: Mu-type opioid receptor (Mus musculus) (UniProt P42866); test: Antagonistic activity towards morphine induced mu-opioid receptor by mouse writhing assay at 1.25 mg/kg subcutaneously; format: functional, organism-based; design: dose 1.25 mg/kg
# Chain of Mu-type opioid receptor (Mus musculus) (P42866 whole entry): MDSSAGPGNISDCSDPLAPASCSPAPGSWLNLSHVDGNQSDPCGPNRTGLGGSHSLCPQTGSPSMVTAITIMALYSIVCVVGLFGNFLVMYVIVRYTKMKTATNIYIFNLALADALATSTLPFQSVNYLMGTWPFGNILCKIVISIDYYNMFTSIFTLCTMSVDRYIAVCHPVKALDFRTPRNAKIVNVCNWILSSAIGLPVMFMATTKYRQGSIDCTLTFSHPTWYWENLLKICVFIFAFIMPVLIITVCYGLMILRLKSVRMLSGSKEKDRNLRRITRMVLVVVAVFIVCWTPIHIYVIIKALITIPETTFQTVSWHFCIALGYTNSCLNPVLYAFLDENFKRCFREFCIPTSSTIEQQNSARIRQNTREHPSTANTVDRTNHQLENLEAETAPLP
# Outline: as §2, with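 “injection. Agonist (morphine 1.25 mg/kg or U50,488 2.5 mg/kg) and antagonist given sc 20 min before acid.” for “injection.”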
# Mu-type opioid receptor = Mu-type opioid receptor (Rattus norvegicus, UniProt P33535); test: Binding affinity towards mu-opioid receptor by the displacement of [3H]Nal in rat brain homogenates; format: tissue-based
# Chain of Mu-type opioid receptor (P33535 whole entry): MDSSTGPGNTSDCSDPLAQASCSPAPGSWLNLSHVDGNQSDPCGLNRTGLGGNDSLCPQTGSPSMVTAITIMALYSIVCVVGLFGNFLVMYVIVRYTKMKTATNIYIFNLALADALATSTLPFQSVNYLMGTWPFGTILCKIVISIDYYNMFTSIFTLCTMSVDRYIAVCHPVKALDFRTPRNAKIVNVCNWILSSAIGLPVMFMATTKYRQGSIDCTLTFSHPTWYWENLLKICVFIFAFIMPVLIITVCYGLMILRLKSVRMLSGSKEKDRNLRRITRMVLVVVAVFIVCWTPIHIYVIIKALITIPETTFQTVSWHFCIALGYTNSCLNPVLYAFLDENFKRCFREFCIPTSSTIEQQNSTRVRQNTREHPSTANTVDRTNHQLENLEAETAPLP
# Rattus norvegicus [5] = test: Tested for concentration required to reduce the food consumption by 20 % subcutaneously; format: functional
# Outline: (§3)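 Obese Zucker rats, 3-4 months old, trained to eat only 8 am-4 pm. Groups of 4 (2 male, 2 female), with one saline control group daily. Compound in saline with 10% DMSO, given sc on 3 consecutive days, typical doses 5.0-0.08 mg/kg (0.02-20 in some cases). Intake measured over the first 4 h. ED20 from regression of the linear portion of the dose-response curve.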
# Rattus norvegicus [6] = test: Tested for concentration required to reduce the food consumption by 20 % subcutaneously; The maximum effect achievedwas approximately 20% and not dose related; format: functional; details: sc; outline: as §3
# Rattus norvegicus [7] = test: Tested for concentration required to reduce the food consumption by 20 % subcutaneously; effect on feeding was minimal and not dose related; format: functional; details: sc; outline: as §3
# [8] = biological target: Delta-type opioid receptor (Rattus norvegicus, UniProt P33533); test: Binding affinity towards delta-opioid receptor by displacement of [3H]DADL in rat brain homogenates; format: tissue-based; outline: as §1
# Chain of Delta-type opioid receptor (P33533 whole entry): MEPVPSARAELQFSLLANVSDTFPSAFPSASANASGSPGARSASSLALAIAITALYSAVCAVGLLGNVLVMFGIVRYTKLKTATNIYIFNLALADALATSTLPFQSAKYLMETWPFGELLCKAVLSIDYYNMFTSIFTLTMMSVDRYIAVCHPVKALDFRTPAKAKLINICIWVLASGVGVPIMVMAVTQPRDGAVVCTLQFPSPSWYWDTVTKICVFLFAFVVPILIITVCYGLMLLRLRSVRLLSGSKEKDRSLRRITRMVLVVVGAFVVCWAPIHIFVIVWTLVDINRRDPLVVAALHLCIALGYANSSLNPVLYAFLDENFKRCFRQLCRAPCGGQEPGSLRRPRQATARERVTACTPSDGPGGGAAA
# [9] = Rattus norvegicus, sc, read-out: ED50
# Chain of Kappa-type opioid receptor (P41144 whole entry): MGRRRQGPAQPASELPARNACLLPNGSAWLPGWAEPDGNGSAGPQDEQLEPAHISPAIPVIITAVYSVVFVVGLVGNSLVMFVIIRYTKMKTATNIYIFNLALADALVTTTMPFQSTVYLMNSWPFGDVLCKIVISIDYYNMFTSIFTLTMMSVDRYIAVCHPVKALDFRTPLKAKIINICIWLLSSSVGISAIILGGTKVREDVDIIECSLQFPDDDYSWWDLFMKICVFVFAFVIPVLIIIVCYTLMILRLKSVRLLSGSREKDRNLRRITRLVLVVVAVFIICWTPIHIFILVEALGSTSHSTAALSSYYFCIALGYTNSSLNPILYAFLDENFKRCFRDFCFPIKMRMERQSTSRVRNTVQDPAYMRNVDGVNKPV
Compound,Ki [1] [nM],AD50 [2] [mg/kg],AD50 [3] [mg/kg],AD50 [4] [mg/kg],Ki (Mu-type opioid receptor) [nM],ED50 (Rattus norvegicus [5]; [9]) [mg/kg],ED50 (Rattus norvegicus [6]) [mg/kg],ED50 (Rattus norvegicus [5]) [mg/kg],ED50 (Rattus norvegicus [7]) [mg/kg],Ki [8] [nM]
C[C@H]1CN(CCCC2CCCCC2)CC[C@@]1(C)c1cccc(O)c1,2.3,0.19,1,0.35,0.49,0.12,,,,
CC(C)CCN1CC[C@@](C)(c2cccc(O)c2)[C@@H](C)C1,70,0.62,4.5,0.87,32,> 20,,,,
O=C1CC[C@@]2(O)[C@H]3Cc4ccc(O)c5c4[C@@]2(CCN3CC2CC2)[C@H]1O5 [NALTREXONE],,,,,,,1.7,,,
C[C@H]1CN(CCC2CCCCC2)CC[C@@]1(C)c1cccc(O)c1,2.3,0.12,0.69,0.1,0.65,3.6,,,,
CC(C)CCCCN1CC[C@@](C)(c2cccc(O)c2)[C@@H](C)C1 (stereo in doubt; 21),5.9,,,,0.46,,,0.06,,
C[C@H]1CN(CCC2C=CCC2)CC[C@@]1(C)c1cccc(O)c1 (some centres undefined),1,0.12,1.4,0.11,12,0.44,,,,
C[C@@H]1CN(CC[C@@H](O)C2CCCCC2)CC[C@]1(C)c1cccc(O)c1,14.3,0.52,5.2,0.52,2.2,,,,> 1.25,
C[C@H]1CN(CCC(=O)C2CCCCC2)CC[C@@]1(C)c1cccc(O)c1,3.9,0.26,,0.12,0.34,0.13,,,,
CCCCCCN1CC[C@@](C)(c2cccc(O)c2)[C@@H](C)C1 (stereo in doubt; 16),,,,,,,,0.51,,
CCCCCCN1CC[C@@](C)(c2cccc(O)c2)[C@@H](C)C1 (stereo in doubt; 37),,0.22,0.86,0.26,,,,,,
CC(C)CCCCN1CC[C@@](C)(c2cccc(O)c2)[C@@H](C)C1 (stereo in doubt; 39),1.91,,,,0.89,,,0.14,,
C[C@H]1CN(CCC(O)C2CCCC2)CC[C@@]1(C)c1cccc(O)c1 (some centres undefined),5.5,0.08,0.99,0.04,0.41,0.09,,,,
C[C@H]1CN(CCCc2cccs2)CC[C@@]1(C)c1cccc(O)c1 (stereo in doubt; 29),,,,,,0.07,,,,
C[C@H]1CN(CC[C@@H](O)C2CCCCC2)CC[C@@]1(C)c1cccc(O)c1,11.4,0.36,1.1,0.03,2.4,0.16,,,,
C[C@@H]1CN(CC[C@H](O)C2CCCCC2)CC[C@]1(C)c1cccc(O)c1,6.5,0.24,1.6,0.13,,0.11,,,,
C[C@H]1CN(CCCc2ccsc2)CC[C@@]1(C)c1cccc(O)c1,,0.24,1.9,0.12,,0.06,,,,
C[C@H]1CN(CCC(O)C2CCCCC2)CC[C@@]1(C)c1cccc(O)c1 (some centres undefined),4.8,0.14,0.49,0.07,0.29,0.05,,,,
C[C@H]1CN(CCCc2cccs2)CC[C@@]1(C)c1cccc(O)c1 (stereo in doubt; 41),,,,,,,,0.11,,10.3
C[C@H]1CN(CCC(O)c2ccccc2)CC[C@@]1(C)c1cccc(O)c1 (some centres undefined),,0.92,2.5,0.05,1,0.5,,,,
C[C@H]1CN(C)CC[C@@]1(C)c1cccc(O)c1,,> 5,> 5,,,4.1,,,,

# Source: ChEMBL document CHEMBL1127053, “3,4-Dimethyl-4-(3-hydroxyphenyl)piperidines: opioid antagonists with potent anorectant activity” (J Med Chem, 1993)
